Experimental data as given in ChEMBL document CHEMBL1157070, “Polyhydroxysteroidal glycosides from the starfish Anthenea chinensis” (J Nat Prod, 2010).
The source made the active and inactive calls. The rule behind the calls is not given here.

Columns and labels:
[1] = Cytotoxicity against human U87MG cells after 72 hrs by MTT assay; assay type: functional, cell-based, U-87MG ATCC; settings: U-87 MG
Method in brief: (§1)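 MTT colorimetric read-out per a previously described method. K-562 (human leukemia) used 10-hydroxycamptothecine as positive control, U87MG (human spongioblastoma) used nimustine. IC50 read from dose-response curves as the concentration causing 50% reduction in absorption versus control cells. Mean of three independent experiments, triplicate wells per concentration.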

Bel-7402 = assay: Cytotoxicity against human Bel7402 cells after 72 hrs by SRB assay; assay type: functional, cell-based; settings: Bel-7402, 72 h
Method in brief: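 Human hepatoma BEL-7402 cells, sulforhodamine B protein stain per a reported method. Dose-response curves plotted; IC50 taken as the concentration giving 50% lower absorption than control cells. Means of three independent experiments, each concentration in triplicate wells. 10-Hydroxycamptothecine as positive control.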

K562 = assay: Cytotoxicity against human K562 cells after 72 hrs by MTT assay; assay type: functional, cell-based; settings: K562, 72 h; method in brief: as §1
Tubulin (Sus scrofa) = Tubulin (Sus scrofa) (UniProt P02554+P02550); assay: Induction of pig brain tubulin polymerization at 10 ug/ml
Chain of Tubulin (Sus scrofa) (P02550 whole entry, looked up): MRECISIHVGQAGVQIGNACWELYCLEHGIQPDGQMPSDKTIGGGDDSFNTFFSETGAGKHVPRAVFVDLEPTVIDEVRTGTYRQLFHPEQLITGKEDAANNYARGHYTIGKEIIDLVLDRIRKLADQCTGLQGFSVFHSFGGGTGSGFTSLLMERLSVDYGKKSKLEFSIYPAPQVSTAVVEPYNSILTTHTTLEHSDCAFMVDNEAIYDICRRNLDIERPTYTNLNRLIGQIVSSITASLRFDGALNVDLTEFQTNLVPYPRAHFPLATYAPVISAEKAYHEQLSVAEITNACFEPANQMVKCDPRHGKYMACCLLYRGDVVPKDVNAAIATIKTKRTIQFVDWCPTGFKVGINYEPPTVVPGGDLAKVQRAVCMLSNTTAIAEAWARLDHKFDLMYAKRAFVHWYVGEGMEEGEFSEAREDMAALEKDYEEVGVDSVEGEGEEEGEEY
Chain of Tubulin (Sus scrofa) (P02554 whole entry, looked up): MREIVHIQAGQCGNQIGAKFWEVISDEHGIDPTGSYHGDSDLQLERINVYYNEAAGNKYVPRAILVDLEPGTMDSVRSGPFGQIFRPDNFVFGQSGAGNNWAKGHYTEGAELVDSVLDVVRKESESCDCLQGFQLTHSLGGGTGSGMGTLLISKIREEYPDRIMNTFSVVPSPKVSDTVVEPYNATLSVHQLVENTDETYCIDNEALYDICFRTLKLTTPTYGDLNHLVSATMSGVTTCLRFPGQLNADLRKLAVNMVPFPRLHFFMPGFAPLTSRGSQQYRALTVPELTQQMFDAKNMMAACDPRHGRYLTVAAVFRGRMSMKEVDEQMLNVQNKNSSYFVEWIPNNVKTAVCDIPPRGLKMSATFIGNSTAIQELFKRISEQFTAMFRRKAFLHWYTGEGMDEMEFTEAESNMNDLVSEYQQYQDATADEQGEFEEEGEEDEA

Compound: C=C(CC[C@@H](C)[C@H]1[C@H](O[C@@H]2O[C@@H]([C@@H](O)COC)[C@H](O[C@@H]3O[C@@H]([C@@H](O)COC)[C@H](O)[C@H]3O)[C@H]2O)CC2=C3[C@@H](O)[C@@H](O)[C@H]4C[C@H](O)CC[C@]4(C)[C@H]3CC[C@@]21C)C(C)C [ANTHENOSIDE G]
- IC50 [1]: > 25.1 µM
- IC50 (Bel-7402): 5.5 µM
- IC50 (K562): 4.6 µM
- Activity (Tubulin (Sus scrofa)): inactive

Compound: CCC(CC[C@@H](C)[C@H]1[C@H](O[C@@H]2O[C@@H]([C@@H](O)COC)[C@H](O[C@@H]3O[C@@H]([C@@H](O)COC)[C@H](O)[C@H]3O)[C@H]2O)CC2=C3[C@@H](O)[C@@H](O)[C@H]4C[C@H](O)CC[C@]4(C)[C@H]3CC[C@@]21C)C(C)C (mixture of isomers)
- IC50 [1]: > 24.5 µM
- IC50 (Bel-7402): 4.9 µM
- IC50 (K562): 2.8 µM
- Activity (Tubulin (Sus scrofa)): inactive

Compound: COC[C@H](O)[C@@H]1O[C@@H](O[C@@H]2[C@@H](O)[C@H](O[C@@H]3CC4=C5[C@@H](O)[C@@H](O)[C@H]6C[C@H](O)CC[C@]6(C)[C@H]5CC[C@]4(C)[C@H]3[C@H](C)CCCC(C)C)O[C@H]2[C@@H](O)COC)[C@H](O)[C@H]1O [ANTHENOSIDE E]
- IC50 [1]: > 25.4 µM
- IC50 (Bel-7402): 8.3 µM
- IC50 (K562): 6.1 µM
- Activity (Tubulin (Sus scrofa)): inactive

Compound: Cc1ncc(CNC(=O)N(CCCl)N=O)c(N)n1 [NIMUSTINE]
- IC50 [1]: 0.84 µM

Compound: CC[C@@]1(O)C(=O)OCc2c1cc1n(c2=O)Cc2cc3cc(O)ccc3nc2-1 [HYDROXYCAMPTOTHECIN]
- IC50 (Bel-7402): 0.36 µM
- IC50 (K562): 0.16 µM

Compound: CCC(CC[C@@H](C)[C@H]1[C@H](O[C@@H]2O[C@@H]([C@@H](O)COC)[C@H](O)[C@H]2O)CC2=C3[C@@H](O[C@@H]4O[C@@H]([C@@H](O)COC)[C@H](O)[C@H]4O)[C@@H](O)[C@H]4C[C@H](O)CC[C@]4(C)[C@H]3CC[C@@]21C)C(C)C (mixture of isomers)
- IC50 [1]: 3.6 µM
- IC50 (Bel-7402): 2.7 µM
- IC50 (K562): 0.6 µM
